pIC50: −log10 of the molar value.
Biological target: T1, EDC3 (Homo sapiens, UniProt Q96F86)
T1 sequence (Q96F86 1-508): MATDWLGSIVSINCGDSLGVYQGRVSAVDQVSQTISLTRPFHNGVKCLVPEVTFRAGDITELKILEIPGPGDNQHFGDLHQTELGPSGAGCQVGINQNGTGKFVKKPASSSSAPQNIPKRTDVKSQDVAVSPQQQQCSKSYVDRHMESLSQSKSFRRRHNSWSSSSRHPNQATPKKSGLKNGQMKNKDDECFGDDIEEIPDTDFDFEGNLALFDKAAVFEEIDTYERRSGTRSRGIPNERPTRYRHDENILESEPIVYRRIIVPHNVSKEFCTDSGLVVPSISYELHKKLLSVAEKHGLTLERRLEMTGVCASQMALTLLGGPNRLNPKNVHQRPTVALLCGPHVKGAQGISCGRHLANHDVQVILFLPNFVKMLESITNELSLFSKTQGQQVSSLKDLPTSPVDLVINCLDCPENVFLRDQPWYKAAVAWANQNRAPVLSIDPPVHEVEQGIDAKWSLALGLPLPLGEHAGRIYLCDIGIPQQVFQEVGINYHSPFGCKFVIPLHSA
Assay: competitive gel-based ABPP in situ
Format: cell-based
How it was run: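 Recombinant EDC3-expressing HEK293T cells pretreated with test compound (0.1–100 µM, 2 h); lysed, and soluble proteomes labelled with HHS-465 Tyr/Lys-reactive sulfonyl-triazole probe (100 µM, 1 h, RT). CuAAC to rhodamine-azide, SDS-PAGE and in-gel fluorescence scanning. IC50 estimated from dose-dependent loss of EDC3 probe labelling; mean ± SEM, n = 3 biologically independent replicates.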

COc1ccc(S(=O)(=O)n2cc(CS(C)(=O)=O)nn2)cc1 [AHL-030]
pIC50: ~5.22

— PMC10392812 (Journal of the American Chemical Society, 2023)
